Screening results from PubChem.
SKN-1 block: C. elegans SKN-1 inhibition | inhibition, % at 21.8 µM | C. elegans VP596 Pgst-4::GFP/RFP ratio, acrylamide-induced, 24 h | actives 0.49% (n = 360,000) | AID 624304;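 active means interference check ratio from 0.5 to 1.5 plus GFP to RFP signal ratio inhibition reaching or exceeding a fixed threshold, cut at about 30% in these data, passing the limit was not always enough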
bovine MsrA act: activators of bovine methionine sulfoxide reductase A | actives 0.3% (n = 360,000) | AID 602163 | purified bovine MsrA, absorbance read-out | activation, % at 10.6 µM; in the data active means activation above about 7.5%
MsrA inhibitor: inhibitors of bovine MsrA | purified bovine MsrA, absorbance read-out | actives 0.75% (n = 360,000) | inhibition, % at 15.5 µM | AID 651718; in the data active means inhibition above about 4.5%
pCIP destab: compounds decreasing mouse p/CIP protein stability. Q05BA5. F442A p/CIP-EGFP cells, EGFP fluorescence, 16 h. decrease of EGFP signal, % at 10 µM. actives 0.01% (n = 290,000). AID 1984;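 active means EGFP signal decrease of at least 30% at 10 µM or well 3 SD below plate mean, unless failing retest; inactive means the rest, including hits failing retest or dose response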
Target sequence (Q05BA5 1-1403): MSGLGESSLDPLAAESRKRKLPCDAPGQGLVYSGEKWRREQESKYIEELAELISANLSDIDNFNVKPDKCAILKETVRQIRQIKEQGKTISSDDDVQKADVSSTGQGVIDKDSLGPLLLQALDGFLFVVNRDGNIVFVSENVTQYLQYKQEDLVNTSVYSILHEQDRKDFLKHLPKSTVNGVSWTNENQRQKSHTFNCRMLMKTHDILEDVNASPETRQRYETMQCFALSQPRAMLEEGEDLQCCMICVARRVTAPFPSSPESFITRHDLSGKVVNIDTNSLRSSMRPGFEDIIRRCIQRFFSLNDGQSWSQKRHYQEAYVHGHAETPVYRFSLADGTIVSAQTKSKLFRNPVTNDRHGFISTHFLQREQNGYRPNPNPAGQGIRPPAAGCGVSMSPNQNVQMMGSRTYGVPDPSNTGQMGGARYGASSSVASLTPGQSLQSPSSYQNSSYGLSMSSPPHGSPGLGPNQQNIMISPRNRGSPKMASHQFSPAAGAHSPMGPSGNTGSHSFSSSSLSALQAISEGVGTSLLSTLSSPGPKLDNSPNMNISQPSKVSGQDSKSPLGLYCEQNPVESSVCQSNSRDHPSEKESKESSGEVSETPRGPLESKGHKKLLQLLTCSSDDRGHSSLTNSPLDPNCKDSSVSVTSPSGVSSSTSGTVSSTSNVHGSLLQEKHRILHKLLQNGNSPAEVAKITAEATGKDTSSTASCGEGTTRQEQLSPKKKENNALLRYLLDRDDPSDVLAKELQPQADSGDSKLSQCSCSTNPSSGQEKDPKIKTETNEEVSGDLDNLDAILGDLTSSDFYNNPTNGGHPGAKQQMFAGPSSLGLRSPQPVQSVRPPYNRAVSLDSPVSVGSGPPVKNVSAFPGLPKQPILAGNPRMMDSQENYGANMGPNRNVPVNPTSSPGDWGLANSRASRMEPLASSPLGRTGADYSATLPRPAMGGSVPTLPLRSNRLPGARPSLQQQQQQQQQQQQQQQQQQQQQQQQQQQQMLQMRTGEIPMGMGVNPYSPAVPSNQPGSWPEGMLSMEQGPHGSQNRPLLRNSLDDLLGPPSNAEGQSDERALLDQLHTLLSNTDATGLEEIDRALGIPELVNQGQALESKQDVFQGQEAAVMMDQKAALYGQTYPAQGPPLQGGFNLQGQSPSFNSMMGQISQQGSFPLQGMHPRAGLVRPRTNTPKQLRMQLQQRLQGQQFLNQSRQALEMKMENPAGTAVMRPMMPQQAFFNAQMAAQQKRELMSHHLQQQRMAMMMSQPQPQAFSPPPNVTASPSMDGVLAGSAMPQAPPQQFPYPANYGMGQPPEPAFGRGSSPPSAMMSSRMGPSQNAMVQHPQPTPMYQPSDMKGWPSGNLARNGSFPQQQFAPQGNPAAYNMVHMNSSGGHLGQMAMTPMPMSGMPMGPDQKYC
MT1-MMP act inh: inhibitors of human MT1-MMP activation; P50281; HT1080 RFP-PRO-GFP cells, GFP/RFP ratio fluorescence, overnight; percent of plate control window, DMSO zero; GFP/RFP ratio change, % at 20 µM; actives 0.061% (n = 360,000); AID 651647;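 active means GFP/RFP ratio change of at least 30% with cell ATP level not reduced by more than half and red fluorescence within 50% of control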
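Material – HT1080 RFP-PRO-GFP cells · Control set – DMSO wells and RFP-L50D-GFP cells · Incubation – overnight cell settling, then overnight compound exposure, 37 °C, 5% CO2 · Compound dosing – single-point 20 µM compound, 1% DMSO · Read-out – GFP/RFP fluorescence ratio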
Hits are given with their value; i = inactive; nt = not tested or not shown. A selection: hits, their analogues and other compounds. The true share with any hit is near 1.6%.

SMILES | SKN-1 block | bovine MsrA act | MsrA inhibitor | pCIP destab | MT1-MMP act inh
COc1ccc(NS(=O)(=O)c2ccc3c(c2)n(C)c(=O)n3C)cc1 | 37 | i | i | i | i
CSc1nc(=S)n(Cc2ccccc2)c(C)c1C(C)=O | i | i | i | i | i
O=S(=O)(c1ccc(N2CCCC2)cc1)C(F)(F)F | 42 | i | i | i | i
CCOC(=O)C1=CCN(S(=O)(=O)c2ccc(Cl)cc2)C1c1cccc(F)c1 (stereo not drawn) | nt | nt | i | nt | nt
Cc1cc(Nc2ccc(OC(F)F)cc2)cc(=O)n1-c1ccc(OC(F)F)cc1 | nt | nt | i | nt | nt
CC(=O)N1CCc2c(sc(NC(=O)c3cccc(N4C(=O)CCC4=O)c3)c2C(N)=O)C1 | i | i | 4.8 | i | i
C=CCN=C1NC(c2ccccc2C(F)(F)F)C(C(=O)OC)=C(C)N1Cc1ccc(C(F)(F)F)cc1 (stereo not drawn) | nt | nt | i | nt | nt
Cc1ccccc1Cn1c2ccccc2c2cnn(CC(=O)NCc3ccccn3)c(=O)c21 | i | i | i | i | i
N#Cc1cc(-c2cccc(Cl)c2)c[nH]c1=O | i | i | i | i | i
O=C(/C=C/c1ccco1)Nc1nc(-c2ccccc2)cs1 | 51 | i | i | i | i
Cc1[nH]c2ccccc2c1/C=N\NC(=O)c1ccccc1Cl | i | i | i | nt | i
Cc1ccc(C)c(/C(O)=C2\C(=O)C(=O)N(Cc3cccnc3)C2c2cccnc2)c1 (stereo not drawn) | i | i | 4.8 | i | i
O=S(=O)(c1ccc2c(c1)C(=NO)c1cc(S(=O)(=O)N3CCCCC3)ccc1-2)N1CCCCC1 | i | i | i | 60.3 | i
Cc1c(-c2ccccc2)nnn1-c1ccc(F)c(Cl)c1 | nt | nt | i | nt | nt
Cc1ccc(SCCNC(=O)CN2C(=O)c3ccccc3S2(=O)=O)cc1 | 37 | i | i | i | i
Cc1c(/C(O)=C2\C(=O)C(=O)N(CCN(C)C)C2c2cccs2)cnn1-c1ccccc1 (stereo not drawn) | i | i | 4.6 | i | i
CSc1nc2nccc(/C=C\c3ccccc3)n2n1 | i | i | 4.9 | i | i
CCOc1cc(CNC2CCCC2)cc(Cl)c1OCc1ccccc1 | 55.9 | i | i | i | i
COc1ccc(CN2CCCCCC2)cc1 | i | i | i | i | i
Cc1ccc(-c2[nH]ncc2/C=C(\C#N)C(=O)NC2CCCCC2)cc1 | 58.6 | i | i | i | i
Clc1ccsc1-c1csc(-c2cccnc2)n1 | 42 | i | i | i | i
COC(=O)CC(=O)CC(NS(=O)(=O)c1ccc(C)cc1)c1ccccc1 (stereo not drawn) | nt | nt | i | nt | nt
COC(=O)[C@]12C[C@H](CC(=O)NCCCN3CCCC3=O)C(=O)N(Cc3ccc4c(c3)OCO4)C1=C[C@H](COCc1ccccc1)O[C@@H]2C | nt | nt | i | nt | nt
O=C(c1cccs1)N1CCc2c([nH]c3ccccc23)C1c1ccc(Cl)cc1 (stereo not drawn) | 50 | i | i | i | i
CC(C)(C)OC(=O)N1C[C@@]23C[C@H](c4cccc(F)c4)[C@@H](C[C@@H]2S1(=O)=O)O3 | nt | nt | i | nt | nt
SMILES | SKN-1 block | bovine MsrA act | MsrA inhibitor | pCIP destab | MT1-MMP act inh
Cc1cc(C)nc(N/N=C/c2cc(C)n(CC(F)(F)F)c2C)n1 | i | i | 4.6 | i | i
CCOC(=O)c1c(-c2ccc(-c3ccccc3)cc2)csc1NC(=O)CNCCN(C)C | 52 | i | i | i | i
Cc1ccccc1C(=O)c1cccn1CC(=O)NC(C)c1ccccc1 (stereo not drawn) | i | i | i | i | i
COc1ccc(Br)cc1CN(C)CC(O)COc1ccc(Br)cc1 (stereo not drawn) | 35 | i | i | i | i
Cc1c(C(=O)N2CCN(S(=O)(=O)c3ccccc3F)CC2)oc2c(Cl)cccc12 | 44.7 | i | i | nt | nt
O=C1C(=Cc2ccccn2)CCc2ccccc21 | 39 | i | i | nt | i
CC1(Cc2cccc(C(F)(F)F)c2)C(=O)Nc2ccc(-c3ccc(F)c(Cl)c3)cc21 (stereo not drawn) | 40 | i | i | nt | i
O=C(CN1C(=O)c2ccccc2S1(=O)=O)NCCSc1ccccc1 | i | i | i | i | i
CC(=O)Nc1nc(C)c(-c2csc(Nc3cccc(C(C)=O)c3)n2)s1 | i | i | 4.6 | i | i
CC1(Cc2ccc(Cl)cc2)C(=O)Nc2ccc(-c3cccnc3)cc21 (stereo not drawn) | 39 | i | i | nt | i
COC(=O)c1cc(-c2ccc(Br)cc2)n[nH]1 | 36 | i | i | i | i
COC(=O)[C@]12C[C@H](CC(=O)NCc3cccs3)C(=O)N(Cc3ccc4c(c3)OCO4)C1=C[C@H](C(C)(C)C)O[C@@H]2C | nt | nt | i | nt | nt
CC(C)(C)c1ccc(S(=O)(=O)NCC2CCN(C(=O)C(=O)c3cccs3)CC2)cc1 | nt | nt | i | nt | nt
CCOC(=O)C1CSCCS(=O)(=O)N1Cc1ccc(F)cc1 (stereo not drawn) | nt | nt | i | nt | nt
Fc1ccc(-c2nnc(CSc3nnc(-c4cccs4)o3)o2)cc1 | i | i | i | i | i
CNc1ccc(C=C2C=Cc3ccccc32)cc1 | 81.7 | i | i | nt | i
O=C(NCc1ccc2c(c1)OCO2)c1cccc(N2CCCC2=O)c1 | 43 | i | i | i | i
Oc1cc2c(cc1O)[C@H]1c3ccc(O)c(O)c3OC[C@@]1(O)C2 | 37 | i | i | nt | i
CCC(=O)c1ccc(OCC(O)CN2CCN(S(=O)(=O)N3CCCCC3)CC2)cc1 (stereo not drawn) | 35.4 | i | i | i | i
Cn1cc(CCOCc2ccccc2)c2ccccc21 | nt | nt | i | nt | nt
O=C1CSC(=S)N1Nc1ccccc1 | 36 | i | i | nt | i
O=C(Nc1ccc(C#Cc2ccccc2)cc1)C1CC1 | 47 | i | i | i | i
CCN1C(=O)/C(=C2/C=Cc3ccccc3N2CC)SC1=S | i | i | i | i | i
COC(=O)c1cc2c(c3c4cc(F)ccc4n(S(=O)(=O)c4cccc(C)c4)c13)C(=O)N(c1ccc(OC)cc1)C2 | nt | nt | i | nt | nt
CN(Cc1ccccc1)C(=O)c1cccc(NC(=O)Cc2cccc(NC(=O)C3CCN(C(=O)CCc4ccccc4)CC3)c2)c1 | nt | nt | i | nt | nt
SMILES | SKN-1 block | bovine MsrA act | MsrA inhibitor | pCIP destab | MT1-MMP act inh
CCOC1=C2[C@H](c3ccccc3)N(S(=O)(=O)c3ccc(C)cc3)[C@H](C(C)C)[C@H]2C(C#N)(C#N)C(C#N)(C#N)C1 | nt | nt | i | nt | nt
CCNC(=O)NC(=O)COC(=O)c1ccccc1SCC(=O)NC(=O)NCC | i | i | i | i | 35
CCOc1cc(NC(=O)c2ccco2)c(OCC)cc1NC(=O)CCc1ccccc1OC | 39 | i | i | i | i
Oc1[nH]c2ccccc2c1C1=NCCCCC1 | i | i | 4.6 | i | i
Cc1sc(=NC(=O)c2ccco2)n(C)c1-c1ccccc1 | i | i | i | i | i
CCn1c(=O)c(C)nn2c3ccccc3nc12 | 34.6 | i | i | i | i
O=C1c2cccc3cc([N+](=O)[O-])cc(c23)C(=O)N1CCN1CCCC1 | i | i | i | i | i
Cc1ccccc1CN1[C@@H](C)[C@H](c2ccccc2)Oc2cccc(NCCc3ccccc3)c2S1(=O)=O | nt | nt | i | nt | nt
